These results are taken from ChEMBL document CHEMBL1157084, “Exploring the structural requirements for inhibition of the ubiquitin E3 ligase breast cancer associated protein 2 (BCA2) as a treatment for breast cancer” (J Med Chem, 2010).

The subject of test [1] is MDA-MB-231. Nature of the test: Antiproliferative activity against human MDA-MB-231 cells expressing BCA2 and ERalpha after 72 hrs by MTT assay. To be noted: MDA-MB-231, 72 h. The class given is functional, cell-based. The method, boiled down:
(§1)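 Each compound run in triplicate; actives repeated in three independent experiments, IC50 read from growth curves as mean ± SD. Cells in RPMI 1640 + 10% heat-inactivated FBS (MDA-MB-231/ER also with 1 mg/mL G418; MCF10A in MEGM), 37 °C, 5% CO2, exponential phase.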
(Tetrazolium dyes change colour on reduction, which living cells bring about.)

Test [2] can be described thus: Antiproliferative activity against human MCF10A cells after 72 hrs by MTT assay. The class given is cell-based. The conditions noted are these: MCF-10A. The method, boiled down: as §1
Test [3] deals with MDA-MB-231. Nature of the test: Antiproliferative activity against BCA2 and ER deficient human MDA-MB-231 cells after 72 hrs by MTT assay. The class given is functional, cell-based. The conditions noted are these: MDA-MB-231, 72 h. The method, boiled down:
as §1

Test [4] concerns MCF7. Nature of the test: Antiproliferative activity against human MCF7 cells expressing BCA2 and estrogen receptor after 72 hrs by MTT assay. The format is functional, cell-based. To be noted: MCF7, 72 h. The method, boiled down:
as §1

The next test has as its system T47D. Put plainly: Antiproliferative activity against human T47D cells expressing BCA2 and estrogen receptor after 72 hrs by MTT assay. The format is functional, cell-based. An outline of the steps: as §1
In test [5] the target is E3 ubiquitin-protein ligase Mdm2 (Homo sapiens) (UniProt Q00987). Nature of the test: Inhibition of recombinant RING-E3 ligase Mdm2 autoubiquitination at 5 to 50 uM after 30 mins by Western blotting in presence of human recombinant E2 UbcH5b. In general terms: Immunoblotting shows a protein as a band on a membrane.
The species entered for test [6] is Homo sapiens. Nature of the test: Inhibition of wild type human recombinant His-BCA2 autoubiquitination expressed in Escherichia coli at 5 uM after 30 mins by Western blotting in presence of human recombinant E2 UbcH5b. An outline of the steps:
(§2)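 10 ng E. coli-expressed His-BCA2 preincubated 30 min at room temperature with compound (final 5 or 50 μM, DMSO stocks). Then added ATP, 1 μg ubiquitin, 20 ng rabbit E1 and 20 ng UbcH5b in Tris HCl pH 8.0 with DTT and MgCl2. Reaction 1 h at 30 °C, then SDS-PAGE on 4–20% gel and immunoblot with anti-ubiquitin antibody.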

Test [7] has as its target T1, Aldehyde dehydrogenase 1A1 (Homo sapiens) (UniProt P00352).
T1 sequence (whole entry): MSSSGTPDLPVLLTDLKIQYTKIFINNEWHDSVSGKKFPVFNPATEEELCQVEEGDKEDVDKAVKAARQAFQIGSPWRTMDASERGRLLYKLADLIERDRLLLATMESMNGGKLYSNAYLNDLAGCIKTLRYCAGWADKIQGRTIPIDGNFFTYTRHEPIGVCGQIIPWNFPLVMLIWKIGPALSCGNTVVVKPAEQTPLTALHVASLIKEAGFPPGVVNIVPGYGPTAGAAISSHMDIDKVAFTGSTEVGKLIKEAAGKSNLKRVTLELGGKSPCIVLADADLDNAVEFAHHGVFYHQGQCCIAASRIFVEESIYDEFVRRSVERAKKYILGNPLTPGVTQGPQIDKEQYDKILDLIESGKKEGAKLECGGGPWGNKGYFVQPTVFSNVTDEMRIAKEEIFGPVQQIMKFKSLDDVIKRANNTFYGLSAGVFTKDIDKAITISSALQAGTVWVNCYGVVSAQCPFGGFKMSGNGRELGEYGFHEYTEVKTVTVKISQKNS
Put plainly: Inhibition of ALDH1 in human K562 cells at 15 uM after 45 mins by flow cytometry based method relative to bodipy-aminoacetaldehyde. The class given is cell-based. In general terms: Flow cytometry measures light scatter and fluorescence of single cells or particles in a stream.

In the next test the test system is K562. Put plainly: Percentage of ALDH+ cells in human K562 cells at 15 uM after 45 mins by flow cytometry based method. The conditions noted are these: K562, 0.75 h.
Test [8] is filed under the species Homo sapiens. Nature of the test: Inhibition of wild type human recombinant His-BCA2 autoubiquitination expressed in Escherichia coli at 50 uM after 30 mins by Western blotting in presence of human recombinant E2 UbcH5b. The method, boiled down: as §2
The subject of test [9] is MCF7. Nature of the test: Antiproliferative activity against human MCF7 cells expressing BCA2 and estrogen receptor at IC50 concentration after 5 days by MTT assay in presence of 75 uM to 600 nM zinc chloride. The format is functional, cell-based. An outline of the steps: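 MCF-7 cells (BCA2+, ER+) grown in RPMI 1640 with 10% heat-inactivated FBS, 37 °C, 5% CO2, used in exponential growth. Drug given with zinc chloride across 600 nM–75 μM for 5 days, then MTT read-out. Vehicle-treated cells without ZnCl2 or drug set as 100% growth.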

Test [10] has as its system MCF7. Nature of the test: Reduction of BCA2 protein expression in human MCF7 cells at IC100 after 16 hrs by Western blotting in presence of MG132. The format is functional, cell-based.
Test [11] concerns MCF7. Put plainly: Reduction of BCA2 protein expression in human MCF7 cells at IC100 after 16 hrs by Western blotting in presence of cyclohexamide. The format is functional, cell-based.
The subject of test [12] is MCF7. Put plainly: Reduction of BCA2 protein expression in human MCF7 cells at IC100 after 16 hrs by Western blotting in presence of cyclohexamide and MG132. The format is functional, cell-based.
The subject of test [13] is MCF7. Put plainly: Reduction of BCA2 protein expression in human MCF7 cells at IC100 after 16 hrs by Western blotting. The format is functional, cell-based.

The source made the active and inactive calls. The rule behind the calls is not given here.

Chain of E3 ubiquitin-protein ligase Mdm2 (Homo sapiens) (Q00987 whole entry, looked up): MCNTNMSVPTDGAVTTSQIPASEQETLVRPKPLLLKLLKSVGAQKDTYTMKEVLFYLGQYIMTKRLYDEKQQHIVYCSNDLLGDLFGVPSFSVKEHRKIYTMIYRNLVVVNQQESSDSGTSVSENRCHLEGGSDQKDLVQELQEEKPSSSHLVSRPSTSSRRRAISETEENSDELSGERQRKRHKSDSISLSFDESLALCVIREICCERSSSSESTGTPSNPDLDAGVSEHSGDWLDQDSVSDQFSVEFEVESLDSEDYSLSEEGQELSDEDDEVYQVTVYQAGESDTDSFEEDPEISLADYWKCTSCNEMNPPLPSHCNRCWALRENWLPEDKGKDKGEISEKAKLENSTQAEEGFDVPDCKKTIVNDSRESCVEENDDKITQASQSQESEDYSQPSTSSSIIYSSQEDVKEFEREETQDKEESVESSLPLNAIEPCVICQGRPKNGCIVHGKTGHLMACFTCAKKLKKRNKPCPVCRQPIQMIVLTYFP

For `S=C(SSC1CCCCC1)N1CCCCC1`, the IC50 in the test on MDA-MB-231 [1] is 2300 nM; in [2] it was over 10000 nM; in the test with MDA-MB-231 [3], 6700 nM; with MCF7 [4], 600 nM; in the test with T47D, 250 nM.
Consider `S=C(SSC(=S)N1CCCC1)N1CCCC1` [BIS(PYRROLIDINYLTHIOCARBONYL)DISULFIDE], for which the outcome (in test [5]; in the test listed under Homo sapiens [6]) was inactive. Besides, the IC50 with MDA-MB-231 [1] was 250 nM; in test [2], over 10000 nM; in the test with MDA-MB-231 [3], over 10000 nM; in the test on MCF7 [4] it was 380 nM; in the test with T47D, 280 nM. This molecule also yielded an inhibition in [7] of 3.4%. In the test on K562, this molecule had an ALDH+ cells (%) at 15 µM of 39%. In addition, the outcome in the test listed under Homo sapiens [8] was Active.
Consider `CCCCCCSSC(=S)N(CC)CC` [DIETHYLCARBAMO(DITHIOPEROXO)THIOATE], for which the outcome (in the test with MCF7 [9]; in test [5]; in the test listed under Homo sapiens [6]) was inactive. In addition, the outcome in the test on MCF7 [10], in the test on MCF7 [11], with MCF7 [12], in the test with MCF7 [13] and in the test filed under Homo sapiens [8] was Active. Moreover, the IC50 in the test on MDA-MB-231 [1] was 350 nM; in test [2], over 10000 nM; in the test with MDA-MB-231 [3], over 10000 nM; in the test with MCF7 [4], 430 nM; with T47D, 230 nM. For the same molecule, the inhibition in test [7] came to 9.8%. The molecule also returned an ALDH+ cells (%) at 15 µM in the test with K562 of 36.5%.
`Cc1cc(C)n2c1C=C1C=CC(CCC(=O)NCC=O)=[N+]1[B-]2(F)F` showed an inhibition in [7] of 0%. In the test on K562, this molecule came in with an ALDH+ cells (%) at 15 µM of 40.4%.
Consider `CCN(CC)C(=S)SSC(C)C` [ISOPROPYL DIETHYLCARBAMO(DITHIOPEROXO)THIOATE], for which the IC50 in the test on MDA-MB-231 [1] is 250 nM; in test [2], over 10000 nM; in the test with MDA-MB-231 [3], 960 nM; with MCF7 [4], 390 nM; in the test on T47D, 230 nM.
The matching figures for `CCC(C)SSC(=S)N(CC)CC` (stereo unspecified): 2100 nM, over 10000 nM, 6000 nM, 450 nM and 200 nM.
With `CCCCSSC(=S)N(CC)CC` [BUTYL DIETHYLCARBAMO(DITHIOPEROXO)THIOATE], the IC50 in the test with MDA-MB-231 [1] is 300 nM; in test [2] it was over 10000 nM; with MDA-MB-231 [3], 7400 nM; with MCF7 [4] it was 400 nM; in the test on T47D, 150 nM.
The matching figures for `CCN(CC)C(=S)SSc1ccc(C(=O)O)cc1`: 550 nM, over 10000 nM, 6300 nM, 500 nM and 150 nM.
With `CCN(CC)C(=S)SSCCO`, the result (in test [5]; in the test listed under Homo sapiens [6]) was inactive. For the same molecule, the IC50 was 2750 nM with MDA-MB-231 [1], over 10000 nM in test [2], 500 nM in the test with MCF7 [4] and 300 nM in the test on T47D. In test [7], the inhibition was 8.6%. Moreover, in the test listed under Homo sapiens [8], the result was Active.
As to `S=C(SSC(=S)N1CCCCC1)N1CCCCC1` [BIS(PIPERIDINYLTHIOCARBONYL)DISULFIDE], the outcome (in the test on MCF7 [9]; in test [5]; in the test filed under Homo sapiens [6]) was inactive. In addition, the result in the test on MCF7 [10], in the test on MCF7 [11], in the test on MCF7 [12], in the test with MCF7 [13] and in the test filed under Homo sapiens [8] was Active. Besides, the IC50 in the test with MDA-MB-231 [1] is 590 nM; in test [2], over 10000 nM; in the test with MDA-MB-231 [3], over 10000 nM; in the test with MCF7 [4], 30 nM; in the test with T47D, 270 nM. The molecule further had an inhibition in test [7] of 79.5%. Moreover, in the test on K562, the ALDH+ cells (%) at 15 µM was 8.3%.
Regarding `CCCCSSC(=S)N1CCCCC1`, the IC50 in the test on MDA-MB-231 [1] is 390 nM; in [2], over 10000 nM; in the test with MDA-MB-231 [3] it was 8000 nM; with MCF7 [4] it was 650 nM; with T47D it was 350 nM.
In the case of `CCN(CC)C(=S)SSC(=S)N(CC)CC`, the result (in the test on MCF7 [9]; in test [5]; in the test filed under Homo sapiens [6]) was inactive. In addition, the IC50 in the test on MDA-MB-231 [1] was 320 nM; in test [2], 10000 nM; in the test on MDA-MB-231 [3], over 10000 nM; in the test on MCF7 [4], 100 nM; in the test on T47D it was 170 nM. Further, the inhibition in test [7] came out at 57.3%. The ALDH+ cells (%) at 15 µM in the test on K562 was found to be 17.3%. Moreover, the outcome in the test listed under Homo sapiens [8] was Active.
With `C1CN(SSN2CCOCC2)CCO1` [DITHIODIMORPHOLINE], the IC50 (with MDA-MB-231 [1]; in test [2]; with MDA-MB-231 [3]; in the test on MCF7 [4]; in the test with T47D) was over 10000 nM throughout.
With `S=C(SSC1CCCCC1)N1CCCC1`, the IC50 in the test with MDA-MB-231 [1] was 250 nM; in test [2], over 10000 nM; in the test on MDA-MB-231 [3] it was 4700 nM; in the test with MCF7 [4], 1400 nM; in the test with T47D it was 1350 nM.
`CN1CCN(C(=S)SSC(=S)N2CCN(C)CC2)CC1`: the IC50 in the test on MDA-MB-231 [1] was 290 nM; in [2], over 10000 nM; in the test with MDA-MB-231 [3] it was 3000 nM; in the test with MCF7 [4], 350 nM; with T47D, 330 nM.
With `CCN(CC)C(=S)SSC1CCCCC1` [CYCLOHEXYL DIETHYLCARBAMO(DITHIOPEROXO)THIOATE], the IC50 is 280 nM in the test with MDA-MB-231 [1]; over 10000 nM in test [2]; 960 nM with MDA-MB-231 [3]; 300 nM in the test on MCF7 [4]; 180 nM in the test on T47D.

As usually defined, the IC50 is the concentration that inhibits the measured activity by half. A lower IC50 goes with higher potency. Broadly, the inhibition is the relative decrease from the control value, in per cent. Low readings indicate a response near the control, high ones a response far below the control.
